Screening results deposited in PubChem BioAssay by The Scripps Research Institute Molecular Screening Center.
Shown are actives, neighbours in structure and some others; about 1.8% of the full set was active somewhere.
NPY Y2 blocker: NPY-Y2 receptor antagonists, primary screen, cell-based. NPY-Y2 expressing cells, antagonist mode. inhibition, % at 2.7 µM. 0.99% of 140,000 active. AID 793, 2007;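 also: 0% = vehicle with agonist challenge and 100% = reference antagonist with challenge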
NPY-Y1 PAM-ag: NPY-Y1 receptor potentiators or agonists, primary screen, cell-based | activation, % at 3.6 µM | NPY-Y1 expressing cells, potentiator/agonist activation | 0.37% of 220,000 active; in the data active = activation above about 33%, passing the limit was not always enough;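 also: cells stimulated with NPY at EC10 then isoproterenol at EC100; 0% = low agonist plus stimulus and 100% = saturating agonist plus stimulus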
Target sequence (P25929 whole entry, looked up): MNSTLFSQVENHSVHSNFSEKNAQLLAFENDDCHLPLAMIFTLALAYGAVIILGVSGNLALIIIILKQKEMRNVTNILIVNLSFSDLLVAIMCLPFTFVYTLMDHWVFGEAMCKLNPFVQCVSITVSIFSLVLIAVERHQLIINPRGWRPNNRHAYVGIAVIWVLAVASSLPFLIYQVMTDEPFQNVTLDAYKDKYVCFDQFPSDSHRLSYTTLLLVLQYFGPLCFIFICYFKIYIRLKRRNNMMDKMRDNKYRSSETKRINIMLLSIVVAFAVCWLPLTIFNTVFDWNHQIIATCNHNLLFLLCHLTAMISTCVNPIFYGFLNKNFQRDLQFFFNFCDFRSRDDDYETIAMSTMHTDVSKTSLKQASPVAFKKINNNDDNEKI
NPY-Y1 antag: NPY-Y1 receptor antagonists, primary screen, cell-based; HEK293-CNG Y1 cells, membrane potential fluorescence; NPY at EC95, then isoproterenol; inhibition, % at 3.6 µM; 1% of 200,000 active; AID 1040, 2008;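 active = inhibition above the campaign mean inhibition of all tested compounds plus 3 SD, cut at about 20% in these data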;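 also: 0% = DMSO wells given NPY plus isoproterenol and 100% = isoproterenol alone without NPY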
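Test system – HEK293 Y1/CNG channel cell line · Also added – NPY agonist 25 nM, then isoproterenol 1 µM plus Ro 20-1724 25 µM · Compound dosing – one concentration, 3.6 µM, in 0.4% DMSO · Schedule – compound incubation 1 h at room temperature, readout 45 min post-stimulation · Technique – fluorescence, membrane potential probe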
NPY-Y2 PAM-ag: NPY-Y2 potentiators or agonists, primary screen, cell-based; Neuropeptide Y receptor type 2 (Homo sapiens), P49146; cells expressing NPY-Y2, potentiator/agonist read-out; activation, % at 3.6 µM; 0.45% of 220,000 active; AID 1359, 2008; in the data active = activation above about 27%;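 also: cells stimulated with NPY near EC25 plus isoproterenol at EC100; 0% = vehicle plus submaximal agonist and 100% = vehicle plus saturating agonist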
NPY1 antag conf: NPY-Y1 receptor antagonists, retest of hits, confirmation, HEK293-CNG cells, membrane potential fluorescence, triplicate | shares compounds with NPY-Y1 antag | cAMP; NPY challenge against isoproterenol-raised cAMP | inhibition, % at 3.6 µM | 21% of 1,200 active | AID 1254, 2008; in the data active = inhibition above about 20%;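 also: 0% = vehicle with agonist plus stimulus and 100% = stimulus alone without agonist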
NPY2 antag ctr: NPY-Y2 receptor antagonists, selectivity check, confirmation, counter-screen for NPY-Y1 antagonist project, HEK293-CNG cells, membrane potential fluorescence, triplicate; shares compounds with NPY-Y1 antag; antagonism; cells given NPY, then isoproterenol; inhibition, % at 3.6 µM; 28% of 1,200 active; AID 1255, 2008;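 also: 0% = DMSO with agonist challenge and 100% = reference antagonist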
An asterisk follows results filed as active; nt = no result given. Rule as the data show it, unless noted: active = inhibition above about 17%; inactive = the rest.

SMILES | NPY Y2 blocker | NPY-Y1 PAM-ag | NPY-Y1 antag | NPY-Y2 PAM-ag | NPY1 antag conf | NPY2 antag ctr
CCCNNC(=O)C(O)(c1cccc(C)c1)c1cccc(C)c1 | 10 | -11 | 26* | -1 | 2 | 7
CC(NC(=O)c1cc(COc2c(F)cccc2F)on1)c1cnn(-c2ccccc2)c1 (stereo not given) | nt | -36 | 22* | -15 | 6 | 8
CCCc1cnc(N2CCN(C(=O)c3c(-c4ccccc4)noc3C)CC2)nc1 | nt | -6 | nt | -3 | nt | nt
CCC(C)(C)n1nnnc1CN(Cc1ccc(Cl)cc1)Cc1ccco1 | 17 | -37 | 24* | -23 | 17 | 14
CCCCCC(=O)Nc1ccccc1N1CCN(c2ccccc2)CC1 | 5 | -49 | 22* | -16 | 6 | 15
OCC1OC(n2cnc3ccccc32)CC1O (stereo not given) | nt | -17 | nt | -8 | nt | nt
COc1cccc(C2C3=C(CC(C)(C)CC3=O)Nc3n[nH]c(C)c32)c1 (stereo not given) | nt | 3 | 2 | 12 | nt | nt
Cc1cc(N2CCN(c3cccc(C)c3C)CC2)nc(-c2ccccc2)n1 | 14 | -23 | 21* | -34 | 22* | 17*
COc1cc(C2C(C(=O)c3ccco3)=C(O)C(=O)N2CCc2ccccc2)ccc1O (stereo not given) | 8 | -3 | 13 | -2 | nt | nt
CCCCC(CC)CNC(=O)C1CC=CCC1C(=O)O (stereo not given) | 6 | -1 | -3 | -10 | nt | nt
COc1ccccc1NC(=O)CSc1nc(N)c(-c2ccccc2)c(=O)[nH]1 | nt | -6 | 74* | -45 | 55* | 68*
CC(C)Oc1ccc(C(=O)Nc2cccc3cccnc23)cc1 | nt | -20 | 22* | -25 | 16 | 24*
CCN(CC)CCCNc1nc2cc(OC)c(OC)cc2c2nc(-c3cccnc3)nn12 | 4 | -14 | -1 | -18 | nt | nt
CCOc1ccccc1NC(=O)c1ccccc1-c1nc(-c2ccccc2OC)no1 | 16 | -74 | 43* | -73 | 24* | 23*
Fc1ccc(-c2nn3c(C4COc5ccccc5O4)nnc3s2)cc1 (stereo not given) | 4 | -58 | 21* | -11 | 11 | 11
Cc1ccc(Cc2cnc(NC(=O)/C(C#N)=C/c3ccc(-c4ccccc4[N+](=O)[O-])o3)s2)cc1 | 15 | -24 | 27* | -19 | 50* | 46*
COc1ccc(N(C)S(=O)(=O)c2cccc(C(=O)NCC3CCCCC3)c2)cc1 | nt | -19 | 26* | -20 | 21* | 11
CCOC(=O)c1c(CSc2ccccc2)n(C)c2ccc(O)c(CN3CCOCC3)c12 | nt | -57 | 38* | -36 | 30* | 9
Clc1ccccc1-c1nnc2n1CCCCC2 | nt | 22 | nt | -5 | nt | nt
N#CC(C#N)=C1C=CC=CN1/C(=C\c1ccco1)C(=O)c1ccc(-c2ccccc2)cc1 | 7 | -48 | 2 | -11 | nt | nt
O=C(Cn1nc2n(c1=O)-c1ccccc1SC2)N/N=C/c1cccnc1 | nt | 14 | nt | 6 | nt | nt
NCCn1c(-c2ccccc2)cc(C(=O)O)c1-c1ccccc1F | 0 | -25 | -5 | -9 | nt | nt
Cn1ccnc1C1CCCCN1Cc1nc(-c2ccc(Cl)cc2)no1 (stereo not given) | nt | -15 | 43* | -26 | 13 | 9
O=C(COC(=O)c1ccc(S(=O)(=O)NCc2ccco2)cc1)NC1CCCCCC1 | 1 | 16 | 2 | 8 | nt | nt
CCOC(=O)c1[nH]c(C)c(C(=O)N2CCc3ccccc32)c1C | 5 | -14 | 32* | -10 | 0 | 9
SMILES | NPY Y2 blocker | NPY-Y1 PAM-ag | NPY-Y1 antag | NPY-Y2 PAM-ag | NPY1 antag conf | NPY2 antag ctr
O=C(Cn1ccc(C(F)(F)F)n1)N=Nc1c(O)[nH]c2ccccc12 | nt | -2 | 38* | -46 | 36* | 40*
CN1CCN(C(=O)CC2(CC(=O)O)CCCC2)CC1 | nt | 13 | 3 | -4 | nt | nt
COc1cccc(NC(=O)c2cc([N+](=O)[O-])ccc2NCc2cccnc2)c1 | -2 | -3 | -3 | -2 | nt | nt
COc1cnc(-c2ccccn2)nc1Oc1ccc(Cl)c2ccccc12 | 15 | -48 | 25* | -61 | 15 | 22*
COc1ccc(/C=C/C(=O)OCC(=O)c2c(C)[nH]c3ccccc23)cc1OC | -2 | 16 | -11 | 13 | nt | nt
CCOc1ccccc1NC(=O)C(NCC1(N2CCCCC2)CCCCC1)c1ccccc1 (stereo not given) | nt | -27 | 34* | -13 | 31* | 30*
COc1ccc(OC)c(C(c2nnnn2C2CCCC2)N2CCN(c3ccccc3F)CC2)c1 (stereo not given) | 13 | 6 | 22* | -19 | 6 | 8
COCCN1CCC(CNCc2c(C(=O)N3CCCCC3)nc3c(C)cccn23)C1 (stereo not given) | nt | -11 | nt | -8 | nt | nt
OCCCNCc1cccc2ccccc12 | 4 | -18 | 5 | -10 | nt | nt
CC(=O)Nc1ccc(NC(=O)C2CC(=O)N(c3ccccc3Cl)C2)cc1 (stereo not given) | nt | 2 | -5 | -16 | nt | nt
COC(=O)c1cc2c(ccn2-c2ccc(F)cc2)n1CC(C)C | 10 | -28 | 48* | -11 | 26* | 22*
CC(=O)NC1(c2ccccc2)CCN(c2cc(C)nc(-c3ccccc3)n2)CC1 | nt | -11 | 46* | -23 | 34* | 46*
COc1ccccc1CN(Cc1cc2cc(C)ccc2[nH]c1=O)Cc1nnnn1Cc1ccco1 | 15 | -18 | 33* | -9 | 21* | 10
O=C(c1cnn2c(C(F)(F)F)cc(-c3ccco3)nc12)N1CCc2ccccc2C1 | 11 | -49 | 21* | -18 | 10 | 7
COc1ccccc1CN1CN(S(=O)(=O)c2ccccc2)c2nc3ccccc3nc21 | nt | -13 | nt | -9 | nt | nt
C=CCNC(=O)c1onc(CSc2cccc3ccccc23)c1C(=O)O | 8 | -11 | 12 | -31 | nt | nt
CC(=O)c1cc(C#N)c(Oc2ccc(Cl)cc2Cl)nc1C | 5 | 6 | 3 | 1 | nt | nt
CCOC(=O)N1CCC(=NNC(=O)c2ccc(O)cc2)CC1 | 7 | 1 | 5 | 4 | nt | nt
O=C(N/N=C/c1ccco1)c1ccc(OCc2ccccc2)cc1 | nt | 5 | nt | -3 | nt | nt
COC(=O)c1cc([N+](=O)[O-])c(-n2cncn2)c([N+](=O)[O-])c1 | nt | 1 | 28* | -8 | -3 | -4
Cc1ccc([N+](=O)[O-])c(OCCN2CCCCCC2)c1 | 3 | -3 | 7 | 10 | nt | nt
